Each structure is given as a SMILES string.

Type in all cases: functional, cell-based
Experiment [1] deals with T1, P2X purinoceptor 7 (Homo sapiens) (UniProt Q99572).
T1 sequence (whole entry): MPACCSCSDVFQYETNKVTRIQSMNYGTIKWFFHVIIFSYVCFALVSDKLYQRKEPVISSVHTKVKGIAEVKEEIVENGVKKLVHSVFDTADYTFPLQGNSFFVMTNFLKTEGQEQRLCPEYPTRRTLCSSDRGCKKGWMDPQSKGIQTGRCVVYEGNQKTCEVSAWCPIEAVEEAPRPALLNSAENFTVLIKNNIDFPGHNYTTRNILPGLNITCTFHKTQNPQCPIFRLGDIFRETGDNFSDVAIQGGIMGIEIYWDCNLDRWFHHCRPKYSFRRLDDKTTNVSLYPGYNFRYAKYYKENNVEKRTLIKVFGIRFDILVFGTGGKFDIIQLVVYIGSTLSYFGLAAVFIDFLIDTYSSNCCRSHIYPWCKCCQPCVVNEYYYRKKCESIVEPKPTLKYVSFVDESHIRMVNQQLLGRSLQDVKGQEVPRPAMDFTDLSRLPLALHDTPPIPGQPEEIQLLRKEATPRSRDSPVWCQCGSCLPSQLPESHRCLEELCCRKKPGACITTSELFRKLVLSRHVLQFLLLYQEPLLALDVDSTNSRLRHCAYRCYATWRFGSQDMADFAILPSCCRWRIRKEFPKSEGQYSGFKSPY
In words: Antagonist activity at human P2X7 receptor expressed in HEK293 cells assessed as inhibition of BzATP-induced fluorescent ethidium accumulation. As to conditions: concentration not given here. In a few lines:
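Adherent HEK293 cells stably transfected with human P2X7 cDNA, resuspended at 2.5×10^6 cells/mL in HEPES buffer (mM: ethidium bromide 0.1, EDTA 1, glucose 5, HEPES 20, KCl 140; pH 7.4). Cells added to compound wells, then BzATP, and incubated 120 min at 37 °C. Ethidium uptake read by fluorescence (ex 530/20, em 590/20). IC50 is the mean from dose–response curves of at least three experiments.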

The target in another experiment is T2, P2X purinoceptor 7 (Homo sapiens, UniProt Q99572).
T2 sequence (Q99572 whole entry): T1 sequence (whole entry)
In words: Antagonist activity at human P2X7 receptor expressed in HEK293 cells assessed as inhibition of BzATP-induced fluorescent ethidium accumulation […]. In a few lines:
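Human P2X7-expressing HEK293 cells at 2.5×10^6 cells/mL in pH 7.4 HEPES/KCl/EDTA/glucose buffer containing 0.1 mM ethidium bromide. Compound tested at 10 μM, then BzATP added, and cells held 120 min at 37 °C. Ethidium accumulation measured by fluorescence (ex 530/20, em 590/20) and expressed as % inhibition, mean ± SD of three repeats.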

Experiment [2] has as its target T1, P2X purinoceptor 7 (Homo sapiens). The experiment is described as follows: Antagonist activity at P2X7 receptor in IFN-gamma/LPS-differentiated human THP1 cells assessed as inhibition of BzATP-induced IL1-beta release at 10 uM treated 30 mins prior to BzATP addition by ELISA. As to conditions: THP-1. In a few lines: (§1)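 THP-1 cells differentiated and primed 3 h with 25 ng/mL LPS plus 10 ng/ml IFNγ. Compound added 30 min before stimulation with 1 mM BzATP for 30 min. Supernatants cleared by centrifugation (1000 rpm, 5 min), and mature human IL-1β quantified by ELISA.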

Experiment [3] shares this target. The experiment is described as follows: Antagonist activity at P2X7 receptor in IFN-gamma/LPS-differentiated human THP1 cells assessed as inhibition of BzATP-induced IL1-beta release treated 30 mins prior to BzATP addition by ELISA. The following applies: THP-1. In a few lines:
as §1
(In general: An ELISA detects its analyte on a solid surface through an enzyme-linked reagent.)

Consider `O=C1N[C@@H](Cc2ccccc2)CN(C(=O)C2CC2)c2cn(CCC3CCNCC3)nc21`, for which the inhibition (commonly the drop in the measured response relative to a control, in per cent) in experiment [1] turned out to be 13%.
Turning to `Cn1cc(C(=O)OC[C@H]2CN(Cc3cccc(F)c3)c3cn(CCc4ccccc4)nc3C(=O)N2)c2ccccc21`, the inhibition in experiment [1] amounted to 45%.
As to `Cn1cc(C(=O)OC[C@H]2CN(Cc3ccc(F)cc3)c3cn(CCc4ccccc4)nc3C(=O)N2)c2ccccc21`, the inhibition in experiment [1] was determined as 39%.
As to `O=C1N[C@@H](COC(=O)c2cccc3cnccc23)CN(Cc2ccccc2)c2cn(CCc3ccccc3)nc21`, the figures for the inhibition in experiment [1] and in experiment [2] were 68% and 42%, respectively. Further, the IC50 (usually the concentration needed to halve the response being measured) at P2X purinoceptor 7 came out at 1450 nM.
For `Cc1ccc(CN2C[C@H](COC(=O)c3cccc4cnccc34)NC(=O)c3nn(CCc4ccccc4)cc32)cc1`, in that order: 69%, 48% and 1180 nM.
Regarding `Cc1cc(O)ccc1CN1C[C@H](COC(=O)c2cn(C)c3ccccc23)NC(=O)c2nn(CCc3ccccc3)cc21`, the inhibition in experiment [1] is 88%; in experiment [2] it was 37%. The IC50 on P2X purinoceptor 7 was 180 nM.
As for `Cc1cccc(CN2C[C@H](COC(=O)c3cn(C)c4ccccc34)NC(=O)c3nn(CCc4ccccc4)cc32)c1`, the inhibition in experiment [1] was 46%.
`Cn1cc(C(=O)OC[C@H]2CN(Cc3ccc(Br)cc3)c3cn(CCc4ccccc4)nc3C(=O)N2)c2ccccc21`: the inhibition came out at 88% in experiment [1] and 50% in experiment [2]. Further, at P2X purinoceptor 7, the IC50 was found to be 850 nM.
On to `O=C1N[C@@H](Cc2ccccc2)CN(C(=O)C2CC2)c2cn(CCC3CCN(Cc4cccc5ncccc45)CC3)nc21`, for which the inhibition in experiment [1] is 24%.
On to `Cn1cc(C(=O)OC[C@H]2CN(Cc3ccc([N+](=O)[O-])cc3)c3cn(CCc4ccccc4)nc3C(=O)N2)c2ccccc21`, for which the inhibition in experiment [1] amounted to 65%; in experiment [2] it was 41%. In addition, the IC50 at P2X purinoceptor 7 was determined as 1420 nM.
Regarding `O=C1N[C@@H](COC(=O)c2cccc3cnccc23)CNc2cn(CCc3ccccc3)nc21`, the values for the inhibition in experiment [1] and in experiment [2] were 71% and 44%, respectively. The IC50 on P2X purinoceptor 7 was 790 nM.
Regarding `Cn1cc(C(=O)OC[C@H]2CN(Cc3ccc(Cl)cc3)c3cn(CCc4ccccc4)nc3C(=O)N2)c2ccccc21`, the values for the inhibition in experiment [1] and in experiment [2] were 94% and 55%, respectively. The IC50 on P2X purinoceptor 7 stood at 250 nM.
On to `O=C(OC[C@H]1CNc2cn(CCc3ccccc3)nc2C(=O)N1)c1ccccc1`, for which, in experiment [1], the inhibition is 33%.
`Cc1cccc(CN2C[C@H](COC(=O)c3cccc4cnccc34)NC(=O)c3nn(CCc4ccccc4)cc32)c1`: the inhibition in experiment [1] came to 42%.
Regarding `Cc1cc(CN2C[C@H](COC(=O)c3cccc4cnccc34)NC(=O)c3nn(CCc4ccccc4)cc32)ccc1O`, the inhibition in experiment [1] stood at 84%; in experiment [2] it was 51%. Besides, the IC50 on P2X purinoceptor 7 was found to be 740 nM.
Turning to `Cn1cc(CN2C[C@H](COC(=O)c3cn(C)c4ccccc34)NC(=O)c3nn(CCc4ccccc4)cc32)c2ccccc21`, the figures for the inhibition in experiment [1] and in experiment [2] were 68% and 65%, respectively. Also, the IC50 at P2X purinoceptor 7 was determined as 1070 nM.
As for `COc1ccc(CN2C[C@H](COC(=O)c3cn(C)c4ccccc34)NC(=O)c3nn(CCc4ccccc4)cc32)cc1`, the inhibition in experiment [1] was found to be 29%.
For the molecule `CN([C@@H](Cc1ccc(OS(=O)(=O)c2cccc3cnccc23)cc1)C(=O)N1CCN(c2ccccc2)CC1)S(=O)(=O)c1cccc2cnccc12`, on P2X purinoceptor 7, the IC50 is 110 nM. Besides, the inhibition in experiment [2] is 103%.
As to `CC(C)(C)OC(=O)N1CCC(CCn2cc3c(n2)C(=O)N[C@H](Cc2ccccc2)CN3C(=O)C2CC2)CC1`, the inhibition in experiment [1] is 70%. In addition, the IC50 at P2X purinoceptor 7 is 4310 nM.
`Cc1ccc(CN2C[C@H](COC(=O)c3cn(C)c4ccccc34)NC(=O)c3nn(CCc4ccccc4)cc32)cc1`: the results for the inhibition in experiment [1] and in experiment [2] were 87% and 38%, respectively. For the same molecule, the IC50 on P2X purinoceptor 7 amounted to 520 nM.
Consider `O=C1N[C@@H](COC(=O)c2cccc3ccccc23)CNc2cn(CCc3ccccc3)nc21`, for which, in experiment [1], the inhibition is 46%.
With `O=C1N[C@@H](COC(=O)c2cccc3cnccc23)CN(Cc2ccc(Br)cc2)c2cn(CCc3ccccc3)nc21`, the inhibition in experiment [1] amounted to 38%.
Turning to `O=C1N[C@@H](COC(=O)c2cccc3cnccc23)CN(Cc2ccc(F)cc2)c2cn(CCc3ccccc3)nc21`, the results for the inhibition in experiment [1] and in experiment [2] were 75% and 65%, respectively. Besides, the half-maximal inhibitory concentration (IC50) at P2X purinoceptor 7 was found to be 1280 nM.
Consider `CC(C)(C)OC(=O)N1CCC(CCn2cc3c(n2)C(=O)N[C@@H](Cc2ccccc2)CN3C(=O)C2CC2)CC1`, for which, in experiment [1], the inhibition stood at 61%. Besides, the IC50 at P2X purinoceptor 7 came out at 13000 nM.
In the case of `Cn1cc(C(=O)OC[C@H]2CN(Cc3ccccc3)c3cn(CCc4ccccc4)nc3C(=O)N2)c2ccccc21`, the inhibition in experiment [1] is 94%; in experiment [2], 105%. For the same molecule, the IC50 on P2X purinoceptor 7 stood at 310 nM. In experiment [3], the Activity entry is “Dose-dependent effect”.
For the molecule `O=C1N[C@@H](Cc2ccccc2)CN(C(=O)C2CC2)c2cn(CCC3CCN(Cc4cccc5cnccc45)CC3)nc21`, the inhibition in experiment [1] was determined as 27%.
Regarding `Cn1cc(C(=O)OC[C@H]2CNc3cn(CCc4ccccc4)nc3C(=O)N2)c2ccccc21`, the inhibition in experiment [1] is 43%.
For the molecule `Cn1cc(C(=O)OCC2CN(Cc3cccc4ccccc34)c3cn(CCc4ccccc4)nc3C(=O)N2)c2ccccc21` (single isomer, unassigned), the inhibition in experiment [1] amounted to 48%.
Turning to `Cn1cc(CN2C[C@H](COC(=O)c3cccc4cnccc34)NC(=O)c3nn(CCc4ccccc4)cc32)c2ccccc21`, the inhibition in experiment [1] was determined as 33%.
Still for that read-out and setting: to `O=C1N[C@@H](COC(=O)c2cccc3ccccc23)CN(Cc2ccccc2)c2cn(CCc3ccccc3)nc21` belongs 44%; to `Cn1cc(CN2CCC(CCn3cc4c(n3)C(=O)N[C@@H](Cc3ccccc3)CN4C(=O)C3CC3)CC2)c2ccccc21`, 39%; to `Cc1cc(O)ccc1CN1C[C@@H](COC(=O)c2cn(C)c3ccccc23)NC(=O)c2nn(CCc3ccccc3)cc21`, 30%.

The values above are taken from ChEMBL document CHEMBL1156084, “Synthesis and structure-activity relationships of pyrazolodiazepine derivatives as human P2X7 receptor antagonists” (Bioorg Med Chem Lett, 2009).
